# An excerpt weighted towards active compounds, which were near 3.4% of everything screened.
# A3A deaminase = blocks human APOBEC3A ssDNA deamination; P31941; recombinant A3A, FAM/TAMRA ssDNA deamination fluorescence; 330,000 tested, 0.41% active; inhibition, % at 20 µM;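 active means at least 40% inhibition at 20 µM here, with at most 30% in a related deaminase screen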;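 further: plate controls were A3A with DMSO for no effect and wells lacking A3A enzyme for full effect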
# Arr AP2 block = human beta-arrestin and AP2 interaction inhibition; 340,000 tested, 0.31% active; inhibition, % at 10 µM; FITC-arrestin peptide / GST-AP2 beads, flow cytometry; AP2 beta2 appendage carries R879A mutation; AID 504490;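 active means inhibition above a set limit, near 3 SD of compounds lacking own fluorescence, cut at about 54% in these data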;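 further: plate controls were DMSO wells for no effect and 5 µM unlabelled arrestin peptide for full effect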
#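 System: GST-AP2 R879A glutathione beads. Medium: PBS with 0.05% Tween 20 and 0.1% BSA. Also added: FITC-arrestin peptide, 50 nM. Incubation: 12 min plus 1 h, RT. Measured by: high-throughput flow cytometry of beads, ex 488, em 535 nm. Evaluation: percent drop in bead-associated FITC signal.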
# PolyA inh = inhibitors of polyadenylation in S. cerevisiae; S. cerevisiae SKY197-pL101 polyadenylation reporter, beta-gal luminescence; efflux-impaired pdr1/pdr3 knockout yeast; score 100 = 6 SD above DMSO; activity score, % at 12 µM; 300,000 tested, 0.02% active; AID 1875;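 active means lowest replicate activity score at least 50, where 100 means six control SD above control mean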;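 further: yeast exposed to compound for 9 h at 30 °C; higher score means more reporter readthrough which indicates perturbed polyadenylation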
# UCH37 DUB inh = inhibitors of human deubiquitinating enzyme UCH37; Q9Y5K5; purified proteasome/UCH37, Ub-AMC cleavage fluorescence; inhibition, % (concentration not given with the values); 330,000 tested, 0.33% active;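 active means mean inhibition over replicate wells above about 20%, limit read from the data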;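 further: 0% = compound-free wells with enzyme and 100% = wells lacking proteasome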
#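 Material: Human UCH37 enzyme supplied as purified proteasome complex | Schedule: 30 min compound-proteasome preincubation then 25 min substrate reaction, room temperature | Detection: AMC fluorescence from Ub-AMC cleavage, excitation 355 nm, emission 460 nm | Benchmarks: Wells without proteasome as full block, compound-free enzyme plus substrate as uninhibited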
# APOBEC3G inh = inhibitors of human APOBEC3G DNA deaminase. recombinant A3G, ssDNA deamination FAM/TAMRA fluorescence. inhibition, % at 20 µM. 330,000 tested, 0.28% active. AID 493012;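 active means inhibition of at least 40% at 20 µM, with no more than 30% in the related APOBEC3A deaminase screen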;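 further: plate controls were DMSO wells with A3G for no effect and wells lacking A3G enzyme for full effect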
# AHR activator = activators of human aryl hydrocarbon receptor | P35869 | AHR-responsive luciferase reporter cells, luminescence | activation, % at 5 µM | 320,000 tested, 2.5% active | AID 2796; in the data active means activation above about 47%;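 further: 0% = vehicle wells and 100% = reference agonist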
# Target sequence (P35869 whole entry, looked up): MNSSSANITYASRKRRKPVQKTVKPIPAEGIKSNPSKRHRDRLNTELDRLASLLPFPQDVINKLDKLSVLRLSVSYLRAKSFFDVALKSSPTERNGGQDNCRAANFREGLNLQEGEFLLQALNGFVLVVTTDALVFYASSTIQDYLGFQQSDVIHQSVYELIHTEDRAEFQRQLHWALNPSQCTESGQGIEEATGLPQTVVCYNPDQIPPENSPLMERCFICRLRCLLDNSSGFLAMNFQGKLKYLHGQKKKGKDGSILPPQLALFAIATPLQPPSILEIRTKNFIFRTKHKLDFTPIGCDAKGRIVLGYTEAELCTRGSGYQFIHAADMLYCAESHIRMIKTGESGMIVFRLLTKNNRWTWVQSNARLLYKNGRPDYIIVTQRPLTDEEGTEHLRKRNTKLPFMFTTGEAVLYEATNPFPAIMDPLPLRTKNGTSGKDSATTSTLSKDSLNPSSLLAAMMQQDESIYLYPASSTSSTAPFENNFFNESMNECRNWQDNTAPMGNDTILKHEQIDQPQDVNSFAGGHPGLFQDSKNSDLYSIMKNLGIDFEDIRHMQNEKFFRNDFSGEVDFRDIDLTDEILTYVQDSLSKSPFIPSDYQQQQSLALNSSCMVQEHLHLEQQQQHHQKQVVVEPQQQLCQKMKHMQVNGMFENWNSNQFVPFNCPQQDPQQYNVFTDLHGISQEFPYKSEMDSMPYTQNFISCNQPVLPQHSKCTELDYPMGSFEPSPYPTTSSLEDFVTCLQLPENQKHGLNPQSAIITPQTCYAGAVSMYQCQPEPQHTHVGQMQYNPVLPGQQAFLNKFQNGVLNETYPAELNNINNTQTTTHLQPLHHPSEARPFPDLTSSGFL
# APOBEC3G confirm = APOBEC3G (human) deaminase inhibition, confirmed. shares compounds with APOBEC3G inh. 890 tested, 72% active. AID 493152. inhibition, % at 20 µM. recombinant A3G ssDNA deaminase, UDG/FAM-TAMRA fluorescence;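 active means inhibition reaching a set limit in any replicate at 20 µM, the limit being 80% of the first screen's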
# UDG A3G counter = counter-screen for APOBEC3G inhibitors: E. coli UDG. AID 504715. inhibition, % at 20 µM. UDG counterscreen, FAM/TAMRA oligo fluorescence. 710 tested, under 10 active. shares compounds with APOBEC3G inh;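 active means compounds giving 40% or more inhibition at 20 µM in any one of the three replicates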;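 further: plate controls were DMSO wells with UDG and oligo for no effect and DMSO wells lacking both for full effect; inhibitors lower the FAM signal released by uracil excision and alkaline cleavage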
# Active calls of the source: *; ? = inconclusive; . = not tested or not shown; + = active, no number; ! = not confirmed by another sample.
SMILES,A3A deaminase,Arr AP2 block,PolyA inh,UCH37 DUB inh,APOBEC3G inh,AHR activator,APOBEC3G confirm,UDG A3G counter
CC1CCc2c(sc(NC(=O)c3nc4ncccn4n3)c2C#N)C1 (stereo unspecified),2.7,-5.2,-14.0,-78.8,53.7*,1.8,40.1*,-1.6
O=C(Cn1cc(C(F)(F)F)ccc1=O)NN=Cc1ccc(Cl)cc1,.,.,.,1.5,.,.,.,.
O=C(Nc1nc(-c2ccccn2)cs1)Nc1ccc(F)cc1F,1.9,5.6,-35.7,.,59.6*,-1.0,68.0*,-4.7
O=C(NNS(=O)(=O)c1cc(Cl)cc(Cl)c1)c1sccc1-n1cccc1,-1.4,5.9,2.8,-0.1,-2.5,35.2,.,.
Cc1ccc(NC(=O)c2ccc(-n3cccn3)c([N+](=O)[O-])c2)cc1,0.6,35.8,4.8,2.1,-5.3,-2.0,.,.
O=C(NC(=S)NNC(=O)c1ccccc1[N+](=O)[O-])c1ccccc1,-3.7,5.5,-2.6,4.4,45.8*,12.3,31.0*,2.7
S=C(c1ccc(-c2ccccc2Cl)o1)N1CCOCC1,-2.2,8.3,-16.6,6.1,61.3*,6.4,55.0*,-6.7
COC(=O)CCC(=O)Nc1sc(Cc2ccccc2)c(C)c1C(N)=O,0.4,-3.4,11.2,6.1,44.5*,-2.2,57.0*,-0.2
Cc1ccc(NC(=O)c2ccc(S(=O)(=O)N3CCOCC3)cc2)cc1,-2.6,3.5,13.0,1.0,-3.9,-0.6,.,.
Cc1ccc(Nc2n[nH]c(C)c2[N+](=O)[O-])cc1,-2.3,-3.6,-18.4,3.6,-2.7,37.0,.,.
CCOC(=O)c1cc(C)[nH]c(=S)c1C#N,-2.9,21.0,0.0,3.1,63.4*,8.1,81.8*,5.7
NC(=O)c1c(NC(=O)CCCn2cnc([N+](=O)[O-])n2)sc2c1CCCC2,4.0,-4.7,10.5,-1.1,59.2*,3.9,41.4*,2.9
CC(/C=N/n1c(-c2cc(C)[nH]n2)n[nH]c1=S)=C\c1ccccc1,2.0,10.2,2.2,.,44.4*,77.6*,25.9,.
Nc1nnc(SCC(=O)Nc2ccc(N3CCOCC3)c(Cl)c2)s1,-1.8,9.9,-1.2,1.5,2.6,3.2,.,.
COC1=C/C(=C/c2c(N)n3nc(-c4ccc(C)cc4)sc3nc2=O)C=CC1=O,.,-14.8,.,7.0,.,.,.,.
CC1=Nc2ncnn2C(c2ccccc2)C1=NO (stereo unspecified),.,.,.,3.9,.,.,.,.
CC1Sc2ccc(C(=O)NCc3ccccn3)cc2NC1=O (stereo unspecified),2.7,14.5,.,2.0,54.6*,41.7,32.9*,-2.8
Cc1cc(C)c(COCc2cc(C=NO)c(C)cc2C)cc1C=NO,.,.,.,4.8,.,.,.,.
CN(C)S(=O)(=O)c1cc(NC(=O)CN2CCN(c3ccc(O)cc3)CC2)ccc1Cl,-1.6,8.6,-7.6,1.1,58.1*,2.7,16.5,-5.8
CCc1n[nH]c(=S)n1/N=C/c1c(O)ccc2ccccc12,-5.4,8.0,-4.3,.,51.6*,36.3,75.3*,3.1
O=C(O)c1ccc(NN=Cc2ccc(OC(=O)c3cccc(Cl)c3)cc2)cc1,.,.,.,-13.3,.,.,.,.
CCC(=O)NC(=S)NNC(=O)c1ccccc1[N+](=O)[O-],-5.4,7.2,11.1,2.4,61.3*,2.8,1.6,-5.3
CC(=NNc1ccc([N+](=O)[O-])cc1)c1ccc(-n2nncc2C(C)(C)C)cc1,.,.,.,5.8,.,.,.,.
COc1ccc(NC(=S)c2ccc3ccccc3n2)cc1,-0.8,-2.5,-2.0,.,62.3*,45.8,62.5*,-4.1
O=C(NC1CCCCCC1)C(=S)N1CCOCC1,5.3,25.2,5.5,-1.0,54.3*,0.7,44.1*,1.1
SMILES,A3A deaminase,Arr AP2 block,PolyA inh,UCH37 DUB inh,APOBEC3G inh,AHR activator,APOBEC3G confirm,UDG A3G counter
O=C(CSCc1ccc([N+](=O)[O-])cc1)NN=Cc1ccncc1,.,.,.,1.8,.,.,.,.
CC(=NNC(=O)Nc1ccccc1)c1ccccc1,.,.,.,-1.0,.,.,.,.
Cc1ccc(NC(=S)c2ccc3ccccc3n2)c(C)c1,2.6,53.0,17.5,.,46.1*,25.9,21.7*,-5.2
N#CC1=C2SCN(c3ccccc3)CN2C(=O)CC1c1cccs1 (stereo unspecified),6.9,8.3,8.2,9.9,48.1*,2.0,55.4*,-2.3
CC(=O)Nc1sc(NN=Cc2ccccc2)nc1-c1ccc(C)cc1,.,.,.,-4.3,.,.,.,.
COC(=O)/C=c1/sc2nc3ccccc3n2c1=O,1.3,0.5,15.5,.,72.9*,1.1,74.5*,-3.1
O=C(NN=Cc1cn[nH]c1-c1ccccc1)c1cccs1,.,.,.,0.5,.,.,.,.
COc1ccc(/C=N/n2c(-c3cc(C)[nH]n3)n[nH]c2=S)cc1OC,-1.2,-16.2,-9.2,.,42.6*,0.5,62.8*,0.1
O=C(Nc1nnc(-c2ccco2)s1)C1CCCCC1,-1.6,1.1,2.5,-6.1,56.5*,-3.7,-3.3,1.1
C=C(C)C(=O)Nc1cccc(C2=NOC3(C2)C[C@@H](C(N)=O)N(C(=O)[C@H]2CCC(=O)N2)C3)c1 (stereo partly specified),4.1,31.7,21.7,0.3,42.6*,-1.0,45.7*,-4.6
COc1ccc(/C=N/n2c(-c3cc(C)[nH]n3)n[nH]c2=S)cc1,-5.8,-8.2,21.3,.,46.2*,3.1,90.7*,-3.3
C=CCn1c(OCc2ccccc2)n[nH]c1=S,-3.2,28.9,?,0.8,40.9*,2.5,67.4*,-2.0
COC(=O)CCC(=O)Nc1sc(C)c(C)c1C(N)=O,-0.1,-0.7,-0.8,-3.1,56.6*,2.0,54.6*,-0.7
O=C1c2ccccc2C(=O)N1CCSc1n[nH]c(=S)s1,1.0,3.6,-3.6,1.6,53.7*,0.5,+,-3.5
Cc1cc(-c2n[nH]c(=S)n2/N=C/c2ccc(C)o2)n[nH]1,-4.7,14.2,-6.1,.,40.4*,3.2,84.0*,-5.0
CCCc1ccc(OCc2ccc(C(=O)NN=Cc3cccc([N+](=O)[O-])c3)o2)c(OC)c1,.,.,.,6.3,.,.,.,.
COc1ccccc1C(=O)NCC(=O)NN=Cc1ccc2c(c1)OCO2,.,.,.,2.5,.,.,.,.

# Compound activity as filed in PubChem.
